Series [1] in a line: Drug concentration in wildtype mouse brain at 600 ppm administered as rodent chow starting from 1.5 months and measured after 5 months. The series is classed as ADME, tissue-based. To be noted: route po, time 3.5 months, read-out: Ct. A digest of the protocol: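 WT or 5xFAD mice were fed PLX3397 in AIN-76A chow at 600 ppm or 75 ppm from 1.5 to 5 months of age. Terminal brain and plasma drug concentrations were determined at study end.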

Series [2] can be described thus: Volume of distribution at steady state in mouse at 1.92 mg/kg, iv administered as single dose. In kind it is ADME, organism-based. To be noted: in vivo, read-out: Vdss.
Series [3] deals with Tyrosine-protein kinase BTK (Homo sapiens, UniProt Q06187). As to the kind of experiment: Inhibition of BTK (unknown origin).
The target of series [4] is Fibroblast growth factor receptor 4 (Homo sapiens, UniProt P22455). The series can be described thus: Inhibition of FGFR4 (unknown origin).
The target of series [5] is Tyrosine-protein kinase Fes/Fps (Homo sapiens, UniProt P07332). The series can be described thus: Inhibition of FES (unknown origin).
Series [6] relates to Mus musculus. As to the kind of experiment: Antialzheimer activity in 5XFAD mouse assessed as A11 protein intensity at 1200 ppm administered as rodent chow starting from 1.5 months and measured after 7 months by immunoblot analysis (reference value: 54.431 to 142.272 a.u.). In kind it is functional. As to conditions: route po, time 5.5 months, 4015 h. Background: In western blotting, separated proteins are transferred to a membrane and probed.

Another series addresses Rhodopsin kinase GRK7 (Homo sapiens, UniProt Q8WTQ7). The series can be described thus: Inhibition of GRK7 (unknown origin).
Series [7] in a line: Effect on Kcnq3 gene expression in wildtype mouse hippocampus assessed as percent change in Reads Per kilo base per Million mapped reads at 1200 ppm administered as rodent chow starting from 1.5 months and measured after 7 months by RNA-Seq analysis (reference value: 77.761 to 119.973 %). The series is classed as functional. As to conditions: route po, time 5.5 months, 4015 h.

The target in series [8] is Casein kinase II subunit alpha' (Homo sapiens, UniProt P19784). As to the kind of experiment: Inhibition of CSNK2A2 (unknown origin).
The target of the next series is Ephrin type-B receptor 1 (Homo sapiens, UniProt P54762). The series can be described thus: Inhibition of EPHB1 (unknown origin).
Series [9] has as its system Mus musculus. As to the kind of experiment: Antialzheimer activity in 5XFAD mouse assessed as average diameter of claudin-5 blood vessels in Thio-S positive retro spinal cortex at 1200 ppm administered as rodent chow starting from 1.5 months and measured after 4 months by immunolabeling analysis. In kind it is functional. As to conditions: route po, time 2.5 months, 1825 h.

The target of series [10] is Macrophage-stimulating protein receptor (Homo sapiens, UniProt Q04912). The series can be described thus: Inhibition of MST1R (unknown origin).
The target in series [11] is cGMP-dependent protein kinase 2 (Homo sapiens, UniProt Q13237). The series can be described thus: Inhibition of PRKG2 (unknown origin).
The target of series [12] is Ribosomal protein S6 kinase alpha-6 (Homo sapiens, UniProt Q9UK32). The series can be described thus: Inhibition of RPS6KA6 (unknown origin).
Series [13] relates to Mus musculus. The series can be described thus: Antialzheimer activity in 5XFAD mouse assessed as alteration in plaque morphology by measuring mean plaque intensity in subiculum at 1200 ppm administered as rodent chow starting from 1.5 months and measured after 7 months by Thio-S labeling based confocal microscopic analysis (reference value: 129.81 to 150.11). The series is classed as functional. To be noted: route po, time 5.5 months, 4015 h.

Series [14] concerns the target T1, Macrophage colony-stimulating factor 1 receptor (Mus musculus) (UniProt P09581).
T1 sequence (whole entry): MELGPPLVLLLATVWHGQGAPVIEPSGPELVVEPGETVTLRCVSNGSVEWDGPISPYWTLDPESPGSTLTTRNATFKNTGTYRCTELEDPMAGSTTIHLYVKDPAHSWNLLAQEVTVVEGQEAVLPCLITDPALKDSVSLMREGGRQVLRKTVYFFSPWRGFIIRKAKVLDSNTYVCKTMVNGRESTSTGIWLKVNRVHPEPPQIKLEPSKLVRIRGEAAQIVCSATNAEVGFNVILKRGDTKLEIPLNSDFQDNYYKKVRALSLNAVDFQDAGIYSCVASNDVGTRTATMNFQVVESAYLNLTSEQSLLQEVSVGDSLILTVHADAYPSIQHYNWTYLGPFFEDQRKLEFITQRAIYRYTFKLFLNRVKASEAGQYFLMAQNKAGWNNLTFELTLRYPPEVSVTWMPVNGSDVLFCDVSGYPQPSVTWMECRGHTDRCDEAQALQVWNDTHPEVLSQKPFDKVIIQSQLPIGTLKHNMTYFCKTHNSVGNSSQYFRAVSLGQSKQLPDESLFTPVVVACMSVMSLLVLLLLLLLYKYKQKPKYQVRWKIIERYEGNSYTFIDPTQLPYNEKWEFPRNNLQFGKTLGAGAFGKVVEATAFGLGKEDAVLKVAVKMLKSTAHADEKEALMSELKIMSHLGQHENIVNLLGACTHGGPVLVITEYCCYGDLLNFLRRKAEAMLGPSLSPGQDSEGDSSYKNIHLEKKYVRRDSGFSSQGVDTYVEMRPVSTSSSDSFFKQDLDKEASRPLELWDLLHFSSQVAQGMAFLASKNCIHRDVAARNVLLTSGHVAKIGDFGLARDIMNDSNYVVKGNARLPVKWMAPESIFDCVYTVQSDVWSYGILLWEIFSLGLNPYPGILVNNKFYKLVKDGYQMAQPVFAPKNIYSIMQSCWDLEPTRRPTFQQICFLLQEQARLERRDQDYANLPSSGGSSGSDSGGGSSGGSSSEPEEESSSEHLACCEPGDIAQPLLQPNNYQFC
The series can be described thus: In vivo inhibition of CSF1R in wildtype mouse assessed as number of S100bteta positive cells per FOV in somatosensory cortex at 1200 ppm administered as rodent chow for 10 to 24 weeks by immunolabelling based confocal microscopic analysis (reference value: 14 to 342). The series is classed as functional. As to conditions: route po, time 10-24 weeks.

Series [15] has as its system Mus musculus. The series can be described thus: Effect on APP processing pathway in 5XFAD mouse assessed as PEN2 protein signal intensity in cortex at 1200 ppm administered as rodent starting from 1.5 months and measured after 7 months (reference value: 13.636 to 217.511 %). The series is classed as functional. As to conditions: route po, time 5.5 months, 4015 h.
For series [16], the target named is Serine/threonine-protein kinase PAK 4 (Homo sapiens, UniProt O96013). As to the kind of experiment: Inhibition of PAK4 (unknown origin).
Series [17] concerns Mus musculus. The series can be described thus: Prevention of Tmem119 gene upregulation in 5XFAD mouse hippocampus at 1200 ppm administered as rodent chow starting from 1.5 months and measured after 7 months by Nanostring analysis. In kind it is functional, tissue-based. To be noted: route po, time 5.5 months.
The subject of series [18] is Mus musculus. As to the kind of experiment: Antialzheimer activity in 5XFAD mouse assessed as amyloidbeta40 level in detergent insoluble thalamus fraction measured per microgram protein at 1200 ppm administered as rodent chow starting from 1.5 months and measured after 7 months by ELISA (reference value: 57.876 to 502395 pg). In kind it is functional. As to conditions: route po, time 5.5 months, 4015 h. A digest of the protocol: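 PLX5622 at 1200 ppm in chow given to 5xFAD mice from 1.5 months to 4 or 7 months of age; cortex and thalamus homogenized in TPER (detergent-soluble), pellets re-homogenized in 70% formic acid and spun 100,000 g, 1 h, 4 °C (insoluble); protein by Bradford/Lowry; Aβ species measured by Meso Scale electrochemiluminescence immunoassay, normalized to protein; n = 7–8 per group at 7 months.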

Series [19] is described as follows: Oral bioavailability in male rat at 45 mg/kg administered as single via gavage. In kind it is ADME, organism-based. To be noted: in vivo.
Series [20] is described as follows: Effect on Hexb gene expression in 5XFAD mouse thalamus at 1200 ppm administered as rodent chow starting from 1.5 months and measured after 7 months by RNA-Seq analysis (reference value: 75.322 to 93.439 RPKM). As to conditions: route po, time 5.5 months, 4015 h. The series is classed as functional.

Activity calls are given as the source filed them. The rule behind the calls is not given here. Bounds are passed on as bounds.

The IC50 is the concentration at which inhibition is half-maximal. A high value points to weaker potency in that assay. By bioavailability is commonly meant dose-corrected exposure relative to a reference, in per cent. Higher therefore signals good availability.

Rhodopsin kinase GRK7, sequence (Q8WTQ7 whole entry): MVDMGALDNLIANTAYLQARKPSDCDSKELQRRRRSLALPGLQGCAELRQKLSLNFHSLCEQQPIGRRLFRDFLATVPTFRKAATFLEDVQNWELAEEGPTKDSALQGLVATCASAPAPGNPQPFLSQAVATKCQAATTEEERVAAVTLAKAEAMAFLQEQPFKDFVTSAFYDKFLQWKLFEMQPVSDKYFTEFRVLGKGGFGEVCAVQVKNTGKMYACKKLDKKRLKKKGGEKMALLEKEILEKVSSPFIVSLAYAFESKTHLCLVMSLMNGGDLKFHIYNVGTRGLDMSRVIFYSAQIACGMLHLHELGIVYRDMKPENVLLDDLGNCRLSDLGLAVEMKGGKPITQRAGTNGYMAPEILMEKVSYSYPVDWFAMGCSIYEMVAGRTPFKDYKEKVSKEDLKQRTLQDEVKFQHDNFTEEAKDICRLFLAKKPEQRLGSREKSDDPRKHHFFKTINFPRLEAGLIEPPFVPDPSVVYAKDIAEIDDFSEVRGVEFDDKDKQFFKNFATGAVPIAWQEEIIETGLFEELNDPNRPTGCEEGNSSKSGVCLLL
cGMP-dependent protein kinase 2, sequence (Q13237 whole entry): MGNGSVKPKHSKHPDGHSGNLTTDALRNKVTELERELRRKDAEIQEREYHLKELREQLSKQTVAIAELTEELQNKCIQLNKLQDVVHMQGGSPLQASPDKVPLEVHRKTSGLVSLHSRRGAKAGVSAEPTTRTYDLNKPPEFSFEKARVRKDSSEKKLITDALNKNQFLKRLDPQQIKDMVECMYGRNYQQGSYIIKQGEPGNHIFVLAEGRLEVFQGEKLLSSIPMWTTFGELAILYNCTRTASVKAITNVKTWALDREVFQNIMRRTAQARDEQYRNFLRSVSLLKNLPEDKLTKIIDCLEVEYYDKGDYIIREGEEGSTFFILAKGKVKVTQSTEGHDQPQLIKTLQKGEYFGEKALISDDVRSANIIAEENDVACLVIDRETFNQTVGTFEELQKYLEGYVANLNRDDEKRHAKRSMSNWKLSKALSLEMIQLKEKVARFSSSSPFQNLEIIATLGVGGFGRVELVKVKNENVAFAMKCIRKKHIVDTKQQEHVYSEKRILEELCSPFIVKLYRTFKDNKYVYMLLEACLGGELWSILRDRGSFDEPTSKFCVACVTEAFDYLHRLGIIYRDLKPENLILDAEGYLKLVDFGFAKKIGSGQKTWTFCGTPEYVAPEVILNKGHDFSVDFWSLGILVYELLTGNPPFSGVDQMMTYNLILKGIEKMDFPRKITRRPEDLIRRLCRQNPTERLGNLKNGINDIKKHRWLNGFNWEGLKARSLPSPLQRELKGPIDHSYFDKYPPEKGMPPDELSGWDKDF
Ribosomal protein S6 kinase alpha-6, sequence (Q9UK32 whole entry): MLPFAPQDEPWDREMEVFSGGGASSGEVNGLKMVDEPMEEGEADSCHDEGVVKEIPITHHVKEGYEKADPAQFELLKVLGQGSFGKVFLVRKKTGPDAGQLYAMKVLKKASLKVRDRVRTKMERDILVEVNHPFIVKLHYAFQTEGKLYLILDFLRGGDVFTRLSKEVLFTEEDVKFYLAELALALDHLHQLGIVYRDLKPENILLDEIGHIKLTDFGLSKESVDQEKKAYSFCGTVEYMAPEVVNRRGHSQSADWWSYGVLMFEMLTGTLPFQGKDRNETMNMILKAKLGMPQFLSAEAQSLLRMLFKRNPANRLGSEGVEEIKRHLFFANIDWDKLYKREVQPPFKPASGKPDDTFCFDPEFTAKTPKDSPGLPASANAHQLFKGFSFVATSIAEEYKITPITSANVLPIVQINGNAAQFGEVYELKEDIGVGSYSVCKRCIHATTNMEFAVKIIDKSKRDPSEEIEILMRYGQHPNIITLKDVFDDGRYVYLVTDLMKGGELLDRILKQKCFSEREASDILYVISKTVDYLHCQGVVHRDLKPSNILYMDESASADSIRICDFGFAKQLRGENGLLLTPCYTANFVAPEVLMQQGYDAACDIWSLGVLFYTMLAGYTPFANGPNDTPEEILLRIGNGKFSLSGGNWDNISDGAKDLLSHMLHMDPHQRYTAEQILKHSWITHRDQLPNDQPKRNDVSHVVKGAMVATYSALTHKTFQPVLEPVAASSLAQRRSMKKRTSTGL
Serine/threonine-protein kinase PAK 4, sequence (O96013 whole entry): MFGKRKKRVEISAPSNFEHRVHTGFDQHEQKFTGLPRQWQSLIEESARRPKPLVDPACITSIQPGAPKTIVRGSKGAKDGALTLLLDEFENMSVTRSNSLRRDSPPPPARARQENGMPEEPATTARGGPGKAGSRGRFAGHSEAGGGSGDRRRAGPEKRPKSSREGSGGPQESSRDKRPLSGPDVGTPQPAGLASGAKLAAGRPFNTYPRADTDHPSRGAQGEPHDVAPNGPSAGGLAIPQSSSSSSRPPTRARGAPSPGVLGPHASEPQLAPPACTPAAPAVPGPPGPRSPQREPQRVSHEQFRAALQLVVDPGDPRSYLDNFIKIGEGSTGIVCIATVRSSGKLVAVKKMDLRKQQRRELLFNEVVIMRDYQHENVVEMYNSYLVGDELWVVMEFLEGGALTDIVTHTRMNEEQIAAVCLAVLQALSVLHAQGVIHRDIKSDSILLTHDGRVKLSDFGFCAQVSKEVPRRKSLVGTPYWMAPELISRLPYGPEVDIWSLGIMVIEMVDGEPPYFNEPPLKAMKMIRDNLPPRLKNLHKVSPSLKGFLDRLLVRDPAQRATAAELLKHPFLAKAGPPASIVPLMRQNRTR
Casein kinase II subunit alpha', sequence (P19784 whole entry): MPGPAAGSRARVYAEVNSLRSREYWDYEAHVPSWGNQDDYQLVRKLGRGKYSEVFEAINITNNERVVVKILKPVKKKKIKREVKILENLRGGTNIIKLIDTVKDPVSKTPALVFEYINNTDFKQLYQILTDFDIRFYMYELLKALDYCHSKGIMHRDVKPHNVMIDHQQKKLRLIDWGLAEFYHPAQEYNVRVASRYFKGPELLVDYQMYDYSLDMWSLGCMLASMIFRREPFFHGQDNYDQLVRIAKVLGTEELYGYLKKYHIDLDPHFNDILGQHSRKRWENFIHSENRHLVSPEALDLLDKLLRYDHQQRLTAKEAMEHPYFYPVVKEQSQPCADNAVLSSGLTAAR
Tyrosine-protein kinase Fes/Fps, sequence (P07332 whole entry): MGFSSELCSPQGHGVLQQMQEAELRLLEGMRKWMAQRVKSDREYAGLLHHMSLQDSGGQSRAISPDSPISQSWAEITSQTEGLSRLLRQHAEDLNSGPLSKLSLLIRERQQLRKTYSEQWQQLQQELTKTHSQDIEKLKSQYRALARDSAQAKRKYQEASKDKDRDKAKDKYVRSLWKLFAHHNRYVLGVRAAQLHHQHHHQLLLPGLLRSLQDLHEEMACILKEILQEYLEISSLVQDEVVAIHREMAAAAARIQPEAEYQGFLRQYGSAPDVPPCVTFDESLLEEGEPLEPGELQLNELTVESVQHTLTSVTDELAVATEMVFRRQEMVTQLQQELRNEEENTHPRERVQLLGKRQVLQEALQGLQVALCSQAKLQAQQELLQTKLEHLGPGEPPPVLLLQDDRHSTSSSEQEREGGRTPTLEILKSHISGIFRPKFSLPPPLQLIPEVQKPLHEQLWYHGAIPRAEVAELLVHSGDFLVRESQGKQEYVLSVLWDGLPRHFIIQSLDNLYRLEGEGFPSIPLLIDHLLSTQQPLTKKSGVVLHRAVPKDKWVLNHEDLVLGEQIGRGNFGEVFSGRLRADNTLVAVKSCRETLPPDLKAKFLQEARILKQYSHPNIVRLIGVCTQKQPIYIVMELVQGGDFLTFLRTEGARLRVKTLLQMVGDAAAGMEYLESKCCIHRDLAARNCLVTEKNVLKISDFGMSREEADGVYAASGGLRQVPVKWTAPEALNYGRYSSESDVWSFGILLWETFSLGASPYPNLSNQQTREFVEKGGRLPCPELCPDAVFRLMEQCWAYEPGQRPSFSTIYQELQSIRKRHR
Tyrosine-protein kinase BTK, sequence (Q06187 whole entry): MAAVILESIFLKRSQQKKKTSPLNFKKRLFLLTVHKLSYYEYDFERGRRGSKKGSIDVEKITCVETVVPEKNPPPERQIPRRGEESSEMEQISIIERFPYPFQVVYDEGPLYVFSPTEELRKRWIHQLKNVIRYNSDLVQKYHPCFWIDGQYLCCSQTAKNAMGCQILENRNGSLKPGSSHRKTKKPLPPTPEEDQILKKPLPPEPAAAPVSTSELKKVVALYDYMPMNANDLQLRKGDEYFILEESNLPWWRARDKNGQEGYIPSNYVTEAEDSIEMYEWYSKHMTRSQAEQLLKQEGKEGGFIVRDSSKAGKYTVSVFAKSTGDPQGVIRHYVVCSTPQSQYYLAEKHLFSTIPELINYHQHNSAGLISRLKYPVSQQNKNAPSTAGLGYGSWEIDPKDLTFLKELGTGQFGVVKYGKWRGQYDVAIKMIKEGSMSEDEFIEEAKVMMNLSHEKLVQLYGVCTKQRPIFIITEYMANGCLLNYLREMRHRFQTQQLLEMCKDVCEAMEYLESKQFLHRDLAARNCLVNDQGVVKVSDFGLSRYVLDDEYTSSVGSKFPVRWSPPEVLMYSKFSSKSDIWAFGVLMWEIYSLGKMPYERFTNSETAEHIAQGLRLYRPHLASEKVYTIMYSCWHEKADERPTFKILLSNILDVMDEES

Consider `FC(F)(F)c1ccc(CNc2ccc(Cc3c[nH]c4ncc(Cl)cc34)cn2)cn1` [PEXIDARTINIB], for which the concentration at 2555 h in series [1] came to 5 µM.

With `COc1ncc(F)cc1CNc1ccc(Cc2c[nH]c3ncc(C)cc23)c(F)n1` [PLX-5622], in [2], the Vd is 0.34 L/kg. For the same molecule, the IC50 (in series [3]; in [4]; in series [5]; at Rhodopsin kinase GRK7; in series [8]; against Ephrin type-B receptor 1) was over 1000 nM in each case. Further, the IC50 in [10], in series [11], in [12] and in series [16] was over 1000 nM throughout. In addition, the Flu intensity in the series with Mus musculus [6] amounted to 21.124 a.u. Moreover, the Activity in series [7] was found to be 52.407%; in the series with Mus musculus [9], 4.447 um; in the series on Mus musculus [13], 83.86; in series [14], 270; with Mus musculus [15], 7.565%; in the series with Mus musculus [18], 100.854 pg. The molecule further yielded an Activity in [20] of 10.635 RPKM. For the same molecule, the outcome in the series with Mus musculus [17] was Active. For the same molecule, the bioavailability in series [19] was determined as 95%.

These data come from ChEMBL document CHEMBL5649170, “Sustained microglial depletion with CSF1R inhibitor impairs parenchymal plaque development in an Alzheimer's disease model” (Nat Commun, 2019).
